Experimental findings from ChEMBL document CHEMBL1145300, “Design, synthesis, and anti-inflammatory activity both in vitro and in vivo of new betulinic acid analogues having an enone functionality in ring A” (Bioorg Med Chem Lett, 2006) are described below.

The source made the active and inactive calls. The calls are words filed in the database; no cut-off is given here.

In general, IC50 refers to the point on the concentration scale where inhibition reaches its midpoint. High values mean weaker potency in that assay, low ones greater potency in that assay.

The test system of the first assay is RAW. Put plainly: Inhibition of nitric oxide production in IFN-gamma stimulated RAW 264.7 cells. The following applies: Mus musculus. It is filed as functional, cell-based.
`C=C(C)[C@@H]1CC[C@]2(C(=O)OC)CC[C@]3(C)C(CC[C@@H]4[C@@]5(C)C=C(C#N)C(=O)C(C)(C)[C@@H]5CC[C@]43C)[C@@H]12` (stereo partly drawn) gave a half-maximal inhibitory concentration (IC50) of 30 nM.

Turning to `C=C(C)[C@@H]1CC[C@]2(C(=O)OCC)CC[C@]3(C)C(CC[C@@H]4[C@@]5(C)C=C(C#N)C(=O)C(C)(C)[C@@H]5CC[C@]43C)[C@@H]12` (stereo partly drawn), the IC50 was 20 nM.

For the compound `C=C(C)[C@@H]1CC[C@]2(C(=O)N(C)C)CC[C@]3(C)C(CC[C@@H]4[C@@]5(C)C=C(C#N)C(=O)C(C)(C)[C@@H]5CC[C@]43C)[C@@H]12` (stereo partly drawn), the IC50 is 30 nM.

For `C=C(C)[C@@H]1CC[C@]2(C(=O)O)CC[C@]3(C)C(CC[C@@H]4[C@@]5(C)C=C(C#N)C(=O)C(C)(C)[C@@H]5CC[C@]43C)[C@@H]12` (stereo partly drawn), the half-inhibitory concentration (IC50) was 200 nM.

The compound `C=C(CF)[C@@H]1CC[C@]2(C(=O)OC)CC[C@]3(C)C(CC[C@@H]4[C@@]5(C)C=C(C(=O)OC)C(=O)C(C)(C)[C@@H]5CC[C@]43C)[C@@H]12` (stereo partly drawn) yielded an IC50 of 300 nM. Against the preceding compound, the IC50 is about 1.5-fold higher.

As to `C=C(C)[C@@H]1CC[C@]2(C(=O)n3ccnc3)CC[C@]3(C)C(CC[C@@H]4[C@@]5(C)C=C(C#N)C(=O)C(C)(C)[C@@H]5CC[C@]43C)[C@@H]12` (stereo partly drawn), the concentration for half-maximal inhibition (IC50) was 30 nM. This IC50 lies about 10-fold lower than the previous one.

`C=C(C)[C@@H]1CC[C@]2(C(=O)n3ccnc3C)CC[C@]3(C)C(CC[C@@H]4[C@@]5(C)C=C(C#N)C(=O)C(C)(C)[C@@H]5CC[C@]43C)[C@@H]12` (stereo partly drawn) displayed an IC50 of 50 nM. Compared with the last compound, the IC50 is about 1.7-fold higher.

`C=C(C)[C@@H]1CC[C@]2(C(=O)OC)CC[C@]3(C)C(CC[C@@H]4[C@@]5(C)C=C(C(=O)OC)C(=O)C(C)(C)[C@@H]5CC[C@]43C)[C@@H]12` (stereo partly drawn) displayed a concentration for half-maximal inhibition (IC50) of 600 nM.

In turn, `C=C(C)[C@@H]1CC[C@]2(C(=O)NC)CC[C@]3(C)C(CC[C@@H]4[C@@]5(C)C=C(C#N)C(=O)C(C)(C)[C@@H]5CC[C@]43C)[C@@H]12` (stereo partly drawn) gave an IC50 of 50 nM.

Regarding `C=C(CF)[C@@H]1CC[C@]2(C(=O)OC)CC[C@]3(C)C(CC[C@@H]4[C@@]5(C)C=C(C(=O)O)C(=O)C(C)(C)[C@@H]5CC[C@]43C)[C@@H]12` (stereo partly drawn), half-maximal inhibition (IC50) was put at 300 nM.

`C=C(C)[C@@H]1CC[C@]2(C(=O)n3ccnc3CC)CC[C@]3(C)C(CC[C@@H]4[C@@]5(C)C=C(C#N)C(=O)C(C)(C)[C@@H]5CC[C@]43C)[C@@H]12` (stereo partly drawn) showed an IC50 of 30 nM.

Turning to `C=C(C)[C@@H]1CC[C@]2(C(=O)OC)CC[C@]3(C)C(CC[C@@H]4[C@@]5(C)C=C(C(=O)O)C(=O)C(C)(C)[C@@H]5CC[C@]43C)[C@@H]12` (stereo partly drawn), inhibition was half-maximal at 300 nM (IC50).

As for `C=C(C)[C@@H]1CC[C@]2(C(=O)O)CC[C@]3(C)[C@H](CC[C@@H]4[C@@]5(C)CC[C@H](O)C(C)(C)[C@@H]5CC[C@]43C)[C@@H]12`, the result was inactive.

The compound `C=C(C)[C@@H]1CC[C@]2(C(N)=O)CC[C@]3(C)C(CC[C@@H]4[C@@]5(C)C=C(C#N)C(=O)C(C)(C)[C@@H]5CC[C@]43C)[C@@H]12` (stereo partly drawn) showed an IC50 of 30 nM. That is a double-digit nanomolar value.

`C=C(CO)[C@@H]1CC[C@]2(C(=O)OC)CC[C@]3(C)C(CC[C@@H]4[C@@]5(C)C=C(C(=O)OC)C(=O)C(C)(C)[C@@H]5CC[C@]43C)[C@@H]12` (stereo partly drawn) showed an IC50 of 1000 nM.

Regarding `C=C(CO)[C@@H]1CC[C@]2(C(=O)OC)CC[C@]3(C)C(CC[C@@H]4[C@@]5(C)C=C(C(=O)O)C(=O)C(C)(C)[C@@H]5CC[C@]43C)[C@@H]12` (stereo partly drawn), the IC50 is 900 nM. This IC50 and that of the compound before are within 1.5-fold of each other.

The target of a further assay is T1, Heme oxygenase 1 (Mus musculus) (UniProt P14901).
T1 sequence (whole entry): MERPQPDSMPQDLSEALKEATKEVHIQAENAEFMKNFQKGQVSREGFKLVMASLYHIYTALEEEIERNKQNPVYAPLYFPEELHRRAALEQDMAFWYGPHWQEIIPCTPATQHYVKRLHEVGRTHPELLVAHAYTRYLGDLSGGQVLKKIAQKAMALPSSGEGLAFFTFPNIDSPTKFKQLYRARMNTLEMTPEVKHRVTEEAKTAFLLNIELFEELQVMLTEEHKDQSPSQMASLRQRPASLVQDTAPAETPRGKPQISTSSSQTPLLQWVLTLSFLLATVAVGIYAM
Kind of assay: Induction of liver HO1 in CD1 mouse at 2 uM, po after 6 hrs. It is filed as organism-based.
Details: not given
An outline of the steps: (§1)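 Male CD-1 mice, 3 per group, were given a single oral gavage of 2 μmole triterpenoid in DMSO. The read-out was heme oxygenase-1 (HO-1) induction in the liver.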
Take `C=C(C)[C@@H]1CC[C@]2(C(=O)n3ccnc3)CC[C@]3(C)C(CC[C@@H]4[C@@]5(C)C=C(C#N)C(=O)C(C)(C)[C@@H]5CC[C@]43C)[C@@H]12` (stereo partly drawn): the outcome was Active.

Another assay has as its system Mus musculus. Put plainly: Antiinflammatory activity in CD1 mouse at 2 uM, po. It is filed as functional, organism-based.
Details: not given
In a few lines:
as §1
`C=C(C)[C@@H]1CC[C@]2(C(=O)n3ccnc3)CC[C@]3(C)C(CC[C@@H]4[C@@]5(C)C=C(C#N)C(=O)C(C)(C)[C@@H]5CC[C@]43C)[C@@H]12` (stereo partly drawn): the outcome was Active.
